pIC50: −log10 of the molar value.
Assays:
[1] = Cmax in mouse at 5 mg/kg, po; assay type: ADME, organism-based; parameters: dose 5 mg/kg, route oral; settings: in vivo
[2] = Mean residence time in Sprague-Dawley rat at 0.5 mg/kg, iv; assay type: ADME, organism-based; parameters: dose 0.5 mg/kg, route intravenous; settings: in vivo
Outline: (§1)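 Male Sprague-Dawley rats dosed 0.5 mg/kg iv.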

[3] = AUC in mouse at 5 mg/kg, po; assay type: ADME, organism-based; parameters: dose 5 mg/kg, route oral; settings: plasma
[4] = Mean residence time in mouse at 5 mg/kg, po; assay type: ADME, organism-based; parameters: dose 5 mg/kg, route oral; settings: in vivo
[5] = biological target: T1, Free fatty acid receptor 2 (Homo sapiens, UniProt O15552); assay: Agonist activity at human FFA2 receptor expressed in CHO cells assessed as inhibition of forskolin-induced cAMP production; assay type: functional, cell-based
T1 sequence (O15552 whole entry): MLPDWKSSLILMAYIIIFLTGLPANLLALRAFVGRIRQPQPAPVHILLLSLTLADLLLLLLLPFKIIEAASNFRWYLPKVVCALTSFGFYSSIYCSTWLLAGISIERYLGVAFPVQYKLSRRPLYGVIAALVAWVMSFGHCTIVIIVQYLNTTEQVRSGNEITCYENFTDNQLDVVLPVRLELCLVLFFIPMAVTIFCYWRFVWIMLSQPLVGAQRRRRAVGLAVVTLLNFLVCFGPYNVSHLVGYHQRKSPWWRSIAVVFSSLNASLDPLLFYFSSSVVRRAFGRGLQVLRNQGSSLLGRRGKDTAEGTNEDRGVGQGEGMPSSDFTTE
Outline: (§2)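 Suspended cells, 10,000 per well, in Hank's balanced salt solution with 25 mM HEPES and 0.01% (w/v) BSA. Stimulated with forskolin (5 μM final) plus serially diluted test ligands, room temperature for 30 min. Antibody and lysis reagents then added, followed by overnight dark incubation with detection solution. Luminescence read (RLU). Efficacy expressed relative to acetate. Means of four experiments.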

[6] = biological target: T2, Free fatty acid receptor 2 (Homo sapiens) (UniProt O15552); assay: Agonist activity at human FFA2 receptor expressed in CHO cells assessed as inhibition of forskolin-induced cAMP production relative to acetate; assay type: functional, cell-based; outline: as §2
T2 sequence (whole entry): T1 sequence (O15552 whole entry)

Rattus norvegicus [7] = assay: Clearance in Sprague-Dawley rat at 0.5 mg/kg, iv; assay type: ADME, organism-based; parameters: dose 0.5 mg/kg, route intravenous; settings: in vivo; outline: as §1
[8] = Tmax in mouse at 5 mg/kg, po; assay type: ADME, organism-based; parameters: dose 5 mg/kg, route oral; settings: in vivo
[9] = Volume of distribution at steady state in Sprague-Dawley rat at 0.5 mg/kg, iv; assay type: ADME, organism-based; parameters: dose 0.5 mg/kg, route intravenous; settings: in vivo, read-out: Vdss; outline: as §1
Rattus norvegicus [10] = assay: AUC in Sprague-Dawley rat at 0.5 mg/kg, iv; assay type: ADME, organism-based, Plasma; parameters: dose 0.5 mg/kg, route intravenous; settings: in vivo; outline: as §1
[11] = Metabolic stability in rat liver microsomes assessed as compound remaining after 30 mins; assay type: ADME, Microsome; settings: read-out: Stability
Outline: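 Incubated with rat liver microsomes; percent parent remaining at 30 min.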

[12] = biological target: T3, Free fatty acid receptor 2 (Mus musculus) (UniProt Q8VCK6); assay: Agonist activity at mouse FFA2 receptor expressed in CHO cells assessed as inhibition of forskolin-induced cAMP production; assay type: functional, cell-based; outline: as §2
T3 sequence (whole entry): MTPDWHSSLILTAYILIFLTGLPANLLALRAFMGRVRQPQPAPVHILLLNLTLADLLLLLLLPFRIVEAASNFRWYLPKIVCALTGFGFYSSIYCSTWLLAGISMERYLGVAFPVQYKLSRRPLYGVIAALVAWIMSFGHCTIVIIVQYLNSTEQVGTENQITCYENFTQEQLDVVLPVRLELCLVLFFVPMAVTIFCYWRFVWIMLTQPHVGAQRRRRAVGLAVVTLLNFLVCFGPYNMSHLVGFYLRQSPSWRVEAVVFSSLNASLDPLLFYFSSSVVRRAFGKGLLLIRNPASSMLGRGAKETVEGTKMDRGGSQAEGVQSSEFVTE

3T3-L1 = assay: Inhibition of lipolysis in mouse 3T3L1 cells; assay type: functional, cell-based
Outline: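 Lipolysis measured in 3T3L1 adipocytes across a concentration range of test compound. Sensitivity to pertussis toxin treatment also examined. Means of three experiments.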

## CC(C)(C)[C@H](C(=O)Nc1ncc(-c2ccccc2)s1)c1ccc(Cl)cc1
[1]
  Cmax: 1870 ng/mL
[2]
  MRT: 9.1 h
[3]
  AUC: 18600 µg·h/mL
[4]
  MRT: 9.2 h
[5]
  pIC50: 6.15
[6]
  Efficacy: 111%
Rattus norvegicus [7]
  CL: 5.33 mL/min/kg
[8]
  Tmax: 2 h
[9]
  Vd: 2.7 L/kg
Rattus norvegicus [10]
  AUC: 1.67 µg·h/mL

## CC(C)[C@H](C(=O)Nc1nccs1)c1ccc(Cl)cc1
[1]
  Cmax: 5 ng/mL
[2]
  MRT: 1.1 h
[3]
  AUC: 10 µg·h/mL
[4]
  MRT: 1.8 h
[5]
  pIC50: 6.15
[11]
  remaining at 0.5 h: 2%
[12]
  Activity: 1 µM
[6]
  Efficacy: 100%
Rattus norvegicus [7]
  CL: 107 mL/min/kg
[8]
  Tmax: 1 h
[9]
  Vd: 7 L/kg
3T3-L1
  inhibition: Dose-dependent effect
Rattus norvegicus [10]
  AUC: 0.079 µg·h/mL

## Cc1cnc(NC(=O)[C@H](c2ccc(Cl)cc2)C(C)C)s1
[5]
  pIC50: 6.10
[12]
  Activity: 1.4 µM
[6]
  Efficacy: 99%
3T3-L1
  inhibition: Dose-dependent effect

## CC(C)[C@H](C(=O)Nc1ncc(Cl)s1)c1ccc(Cl)cc1
[2]
  MRT: 4.2 h
[5]
  pIC50: 6.15
[6]
  Efficacy: 100%
Rattus norvegicus [7]
  CL: 33 mL/min/kg
[9]
  Vd: 8.3 L/kg
Rattus norvegicus [10]
  AUC: 0.249 µg·h/mL

## CC(C)(C)[C@H](C(=O)Nc1ncc(Cl)s1)c1ccc(Cl)cc1
[1]
  Cmax: 569 ng/mL
[2]
  MRT: 9 h
[3]
  AUC: 4550 µg·h/mL
[4]
  MRT: 7.6 h
[5]
  pIC50: 6.00
[6]
  Efficacy: 97%
Rattus norvegicus [7]
  CL: 8 mL/min/kg
[8]
  Tmax: 2 h
[9]
  Vd: 4.4 L/kg
Rattus norvegicus [10]
  AUC: 1.03 µg·h/mL

## CC(C)[C@H](NC(=O)c1nccs1)c1ccc(Cl)cc1
[5]
  pIC50: < 4.00
[6]
  Efficacy: < 30%

## O=C(Nc1ncc(F)s1)[C@H](c1ccccn1)C1CC1
[5]
  pIC50: 4.35
[6]
  Efficacy: 75%

## CC(C)C(C(=O)Nc1cccnc1)c1ccc(Cl)cc1 (racemic)
[5]
  pIC50: 4.31
[6]
  Efficacy: 73%

## CC(C)[C@H](C(=O)Nc1ncco1)c1ccc(Cl)cc1
[5]
  pIC50: 4.60
[6]
  Efficacy: 92%

## CC(C)C(C(=O)Nc1cnccn1)c1ccc(Cl)cc1 (racemic)
[5]
  pIC50: 5.24
[6]
  Efficacy: 115%

## CC(C)[C@H](C(=O)Nc1ccccn1)c1ccc(Cl)cc1
[5]
  pIC50: 5.85
[6]
  Efficacy: 92%

## COCC[C@H](C(=O)Nc1nccs1)c1ccc(Cl)cc1
[5]
  pIC50: 3.77
[6]
  Efficacy: 53%

## CC(C)[C@H](C(=O)Nc1ccc(F)cn1)c1ccc(Cl)cc1
[5]
  pIC50: 5.89
[6]
  Efficacy: 93%

## C[C@H](C(=O)Nc1nccs1)c1ccc(Cl)cc1
[5]
  pIC50: 4.34
[6]
  Efficacy: 83%

## CO/C(=N\c1nccs1)[C@H](c1ccc(Cl)cc1)C(C)C
[5]
  pIC50: < 4.00
[6]
  Efficacy: < 30%

## CC(C)C(C(=O)Nc1nc(-c2cccnc2)cs1)c1ccc(Cl)cc1 (racemic)
[5]
  pIC50: < 4.00
[6]
  Efficacy: < 30%

## O=C(Nc1ncc(F)s1)[C@H](c1ccc(C(F)(F)F)cc1)C1CC1
[5]
  pIC50: 5.96
[6]
  Efficacy: 108%

## CC(C)[C@H](C(=O)Nc1nncs1)c1ccc(Cl)cc1
[5]
  pIC50: 4.92
[6]
  Efficacy: 115%

## CC(C)[C@H](C(=O)Nc1nc2cc(Cl)ccc2o1)c1ccc(Cl)cc1
[5]
  pIC50: 5.37
[6]
  Efficacy: 88%
